Substitutions are numbered along the chain they refer to.
What was measured:
[1] = target: T1, Free fatty acid receptor 4 (Homo sapiens, UniProt Q5NUL3); assay: Agonist activity at human FFA4 receptor expressed in human U2OS cells co-expressing Galpha16 assessed as calcium mobilization by Fluo-4 dye based FLIPR assay; assay type: functional, cell-based
T1 sequence (Q5NUL3 whole entry): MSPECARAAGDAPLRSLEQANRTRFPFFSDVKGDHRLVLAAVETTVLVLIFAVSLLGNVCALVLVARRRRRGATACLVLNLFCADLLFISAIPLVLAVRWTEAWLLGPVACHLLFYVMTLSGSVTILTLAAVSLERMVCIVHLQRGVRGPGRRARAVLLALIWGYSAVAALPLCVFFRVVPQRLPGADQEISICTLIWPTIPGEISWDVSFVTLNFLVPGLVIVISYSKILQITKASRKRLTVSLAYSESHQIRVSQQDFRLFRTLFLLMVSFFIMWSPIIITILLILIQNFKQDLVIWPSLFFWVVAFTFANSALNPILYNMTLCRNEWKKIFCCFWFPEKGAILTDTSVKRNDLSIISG
Summary of the method: (§1)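 U2OS cells transiently expressing human FFA1 or FFA4. Agonism measured from a ten-point dose-response curve with FLIPR readout, giving EC50 (nM) and efficacy (% max response). Values are means of three experiments.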

[2] = AUC in C57BL/6J mouse at 10 mg/kg, po; assay type: ADME, organism-based; conditions: in vivo
Summary of the method: (§2)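 C57BL/6J mice (n = 2), single oral dose of 10 mg/kg given as a suspension in 0.5% HMPC: 0.1% Tween. Plasma Cmax and AUC (hr*ng/mL) measured; %F calculated against the IV leg.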

[3] = test system: Mus musculus; assay: Antidiabetic activity in db/db mouse assessed as plasma glucose level at 100 mg/kg, po bid after 2 weeks (reference value: 276 mg/dl); assay type: functional
Summary of the method: (§3)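 Fed db/db mice given vehicle or 100 mg/kg orally twice daily for 2 weeks. Blood glucose measured before treatment and after 1 and 2 weeks; HbA1c measured before and after 2 weeks.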

[4] = species on record: Rattus norvegicus; assay: Selectivity ratio of EC50 for rat FFA1 receptor to EC50 for rat FFA4 receptor
[5] = Clearance in C57BL/6J mouse at 4.2 mg/kg, iv; assay type: ADME, organism-based; conditions: in vivo
Summary of the method: (§4)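 C57BL/6J mice (n = 2) dosed intravenously at 3 or 4.2 mg/kg. Clearance (mL/min/kg) and AUC (hr*ng/mL) derived from plasma concentrations.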

[6] = target: T2, Free fatty acid receptor 1 (Homo sapiens, UniProt O14842); assay: Agonist activity at human FFA1 receptor expressed in human U2OS cells co-expressing Galpha16 assessed as calcium mobilization by Fluo-4 dye based FLIPR assay; assay type: functional, cell-based; conditions: read-out: EC50; summary of the method: as §1
T2 sequence (O14842 whole entry): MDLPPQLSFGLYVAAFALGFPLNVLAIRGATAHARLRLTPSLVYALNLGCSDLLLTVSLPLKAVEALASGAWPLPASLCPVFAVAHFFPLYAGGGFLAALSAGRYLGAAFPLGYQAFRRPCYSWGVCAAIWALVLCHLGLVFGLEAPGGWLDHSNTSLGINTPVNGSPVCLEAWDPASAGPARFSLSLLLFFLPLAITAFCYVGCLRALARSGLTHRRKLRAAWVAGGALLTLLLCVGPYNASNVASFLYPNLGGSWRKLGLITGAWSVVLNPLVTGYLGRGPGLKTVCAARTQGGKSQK

[7] = target: Free fatty acid receptor 1 (Rattus norvegicus, UniProt Q8K3T4); assay: Agonist activity at rat FFA1 receptor
Chain of Free fatty acid receptor 1 (Rattus norvegicus, UniProt Q8K3T4) (Q8K3T4 whole entry): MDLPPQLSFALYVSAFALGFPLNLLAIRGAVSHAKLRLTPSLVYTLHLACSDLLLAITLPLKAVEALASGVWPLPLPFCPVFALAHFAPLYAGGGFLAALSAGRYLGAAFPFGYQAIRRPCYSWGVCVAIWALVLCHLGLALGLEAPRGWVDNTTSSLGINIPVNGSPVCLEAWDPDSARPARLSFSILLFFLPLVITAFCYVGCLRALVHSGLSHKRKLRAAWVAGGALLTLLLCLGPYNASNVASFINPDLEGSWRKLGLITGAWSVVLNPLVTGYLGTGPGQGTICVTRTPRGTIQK

[8] = target: T3, Free fatty acid receptor 3 (Homo sapiens, UniProt O14843); assay: Agonist activity at human FFA3 receptor by FLIPR assay
T3 sequence (O14843 whole entry): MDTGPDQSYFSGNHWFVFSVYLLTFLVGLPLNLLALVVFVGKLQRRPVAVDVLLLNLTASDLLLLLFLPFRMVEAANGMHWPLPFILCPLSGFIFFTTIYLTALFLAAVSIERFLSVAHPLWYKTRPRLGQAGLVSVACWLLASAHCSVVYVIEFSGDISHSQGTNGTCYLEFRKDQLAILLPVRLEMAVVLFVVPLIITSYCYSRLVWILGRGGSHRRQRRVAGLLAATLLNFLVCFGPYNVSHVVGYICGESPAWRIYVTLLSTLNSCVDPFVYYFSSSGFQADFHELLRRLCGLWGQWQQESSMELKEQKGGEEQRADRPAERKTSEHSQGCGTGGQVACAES
Summary of the method: (§5)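 Human FFA2 or FFA3 agonism tested in FLIPR-based full-curve functional assays. EC50 (nM) and max response (%) reported.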

[9] = target: T4, Free fatty acid receptor 2 (Homo sapiens) (UniProt O15552); assay: Agonist activity at human FFA2 receptor by FLIPR assay relative to control; summary of the method: as §5
T4 sequence (whole entry): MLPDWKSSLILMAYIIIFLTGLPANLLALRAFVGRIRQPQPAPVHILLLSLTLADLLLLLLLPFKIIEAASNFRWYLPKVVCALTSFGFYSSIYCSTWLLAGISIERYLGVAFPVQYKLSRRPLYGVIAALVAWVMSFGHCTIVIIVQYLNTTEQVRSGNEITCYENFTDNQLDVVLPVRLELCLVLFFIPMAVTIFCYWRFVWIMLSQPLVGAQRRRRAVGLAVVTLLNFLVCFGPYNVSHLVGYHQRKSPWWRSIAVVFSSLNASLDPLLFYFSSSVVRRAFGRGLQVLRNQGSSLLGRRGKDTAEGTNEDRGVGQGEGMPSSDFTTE

[10] = target: T5, Free fatty acid receptor 2 (Homo sapiens, UniProt O15552); assay: Agonist activity at human FFA2 receptor by FLIPR assay; summary of the method: as §5
T5 sequence (O15552 whole entry): T4 sequence (whole entry)

[11] = target: T6, Free fatty acid receptor 4 (Rattus norvegicus, UniProt Q2AC31); assay: Agonist activity at rat FFA4 receptor
T6 sequence (Q2AC31 whole entry): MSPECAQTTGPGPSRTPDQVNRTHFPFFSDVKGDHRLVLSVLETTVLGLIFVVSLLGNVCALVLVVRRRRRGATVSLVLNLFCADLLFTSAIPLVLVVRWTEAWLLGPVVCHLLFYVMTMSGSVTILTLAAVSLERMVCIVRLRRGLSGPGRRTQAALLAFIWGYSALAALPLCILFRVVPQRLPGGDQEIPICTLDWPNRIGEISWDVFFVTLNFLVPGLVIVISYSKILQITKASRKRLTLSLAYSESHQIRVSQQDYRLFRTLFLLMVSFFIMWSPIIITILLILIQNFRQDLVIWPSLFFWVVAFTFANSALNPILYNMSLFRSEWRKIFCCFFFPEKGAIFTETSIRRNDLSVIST

[12] = target: Free fatty acid receptor 1 (Mus musculus, UniProt Q76JU9); assay: Agonist activity at mouse FFA1 receptor
Chain of Free fatty acid receptor 1 (Mus musculus, UniProt Q76JU9) (Q76JU9 whole entry): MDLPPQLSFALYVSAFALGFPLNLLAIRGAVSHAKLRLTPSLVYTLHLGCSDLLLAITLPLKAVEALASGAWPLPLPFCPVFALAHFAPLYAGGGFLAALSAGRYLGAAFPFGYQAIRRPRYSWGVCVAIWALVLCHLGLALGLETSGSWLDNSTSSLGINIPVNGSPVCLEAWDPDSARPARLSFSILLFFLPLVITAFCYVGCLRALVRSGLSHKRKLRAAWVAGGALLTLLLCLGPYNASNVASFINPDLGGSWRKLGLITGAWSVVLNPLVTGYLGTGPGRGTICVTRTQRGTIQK

[13] = species on record: Mus musculus; assay: Selectivity ratio of EC50 for mouse FFA1 receptor to EC50 for mouse FFA4 receptor
[14] = Cmax in C57BL/6J mouse at 10 mg/kg, po; assay type: ADME, organism-based; parameters: dose 10 mg/kg, route oral; conditions: in vivo; summary of the method: as §2
[15] = target: Free fatty acid receptor 1 (Mus musculus) (UniProt Q76JU9); assay: Agonist activity at mouse FFA1 receptor relative to control
Chain of Free fatty acid receptor 1 (Mus musculus) (Q76JU9 whole entry): as above

[16] = target: T7, Free fatty acid receptor 4 (Mus musculus, UniProt Q7TMA4); assay: Agonist activity at mouse FFA4 receptor
T7 sequence (Q7TMA4 whole entry): T6 sequence (Q2AC31 whole entry) with R15H, P17L, L42V, V66A, V75A, S328N, E348D, I351V, T361S

[17] = AUC in C57BL/6J mouse at 4.2 mg/kg, iv; assay type: ADME, organism-based; conditions: in vivo; summary of the method: as §4
[18] = test system: Rattus norvegicus; assay: Antidiabetic activity in ZDF rat assessed as plasma glucose level at 100 mg/kg bid for 14 days (reference value: 192 mg/dl); assay type: functional
[19] = target: T8, Free fatty acid receptor 4 (Mus musculus) (UniProt Q7TMA4); assay: Agonist activity at mouse FFA4 receptor relative to control
T8 sequence (whole entry): T6 sequence (Q2AC31 whole entry) with R15H, P17L, L42V, V66A, V75A, S328N, E348D, I351V, T361S

[20] = target: T9, Free fatty acid receptor 4 (Homo sapiens) (UniProt Q5NUL3); assay: Agonist activity at human FFA4 receptor expressed in human U2OS cells co-expressing Galpha16 assessed as calcium mobilization by Fluo-4 dye based FLIPR assay relative to GSK137647A; assay type: functional, cell-based; summary of the method: as §1
T9 sequence (whole entry): T1 sequence (Q5NUL3 whole entry)

[21] = target: T10, Free fatty acid receptor 4 (Rattus norvegicus) (UniProt Q2AC31); assay: Agonist activity at rat FFA4 receptor relative to control
T10 sequence (whole entry): T6 sequence (Q2AC31 whole entry)

[22] = Half life in C57BL/6J mouse at 10 mg/kg, po; assay type: ADME, organism-based; conditions: in vivo
[23] = Oral bioavailability in C57BL/6J mouse at 10 mg/kg; assay type: ADME, organism-based; conditions: in vivo; summary of the method: as §2
[24] = target: T2, Free fatty acid receptor 1; assay: Agonist activity at human FFA1 receptor expressed in human U2OS cells co-expressing Galpha16 assessed as calcium mobilization by Fluo-4 dye based FLIPR assay relative to GSK137647A; assay type: functional, cell-based; summary of the method: as §1
[25] = Protein binding in human plasma; assay type: ADME, cell-free; conditions: read-out: PPB
[26] = species on record: Homo sapiens; assay: Selectivity ratio of EC50 for human FFA1 receptor expressed in human U2OS cells co-expressing Galpha16 to EC50 for human FFA4 receptor expressed in human U2OS cells co-expressing Galpha16; assay type: cell-based
[27] = test system: Rattus norvegicus; assay: Antidiabetic activity in ZDF rat assessed as plasma glucose level at 10 mg/kg bid for 14 days (reference value: 192 mg/dl); assay type: functional
[28] = test system: Mus musculus; assay: Antidiabetic activity in db/db mouse assessed as reduction in HbA1c level at 100 mg/kg, po bid after 2 weeks relative to control; assay type: functional; parameters: scale not given: the % may be the effect or the level left; summary of the method: as §3

EC50 [1]: 0.299 µM
AUC [2]: 9440 ng·h/mL
Ratio EC50 [4]: > 85
clearance [5]: 20 mL/min/kg
EC50 [6]: 11.8 µM
EC50 [7]: > 30 µM
EC50 [8]: > 50 µM
%max [9]: 59%
EC50 [10]: 25.3 µM
EC50 [11]: 0.23 µM
EC50 [12]: 6.21 µM
Ratio EC50 [13]: > 85
Cmax [14]: 6780 ng/mL
%max [15]: 83%
EC50 [16]: 0.07 µM
AUC [17]: 3620 ng·h/mL
%max [19]: 108%
%max [20]: 124%
%max [21]: 110%
half-life [22]: 1.7 h
bioavailability [23]: 110%
%max [24]: 105%
fraction unbound [25]: 0.001
Structure (SMILES): COc1ccc(C(F)(F)F)cc1COc1ccc(CCC(=O)O)cc1C
Activity [3]: 106 mg/dL
Activity [18]: 139 mg/dL
Ratio EC50 [26]: 40
Activity [27]: 151 mg/dL
Activity [28]: 1.6%

From ChEMBL document CHEMBL3994633, “Exploration of phenylpropanoic acids as agonists of the free fatty acid receptor 4 (FFA4): Identification of an orally efficacious FFA4 agonist” (Bioorg Med Chem Lett, 2017)
